Article PMC5720355 (ACS chemical biology, 2017)

What was measured:
20S proteasome = settings: read-out: EC50, enhancing 20S mediated protein degradation; cited from earlier work
[1] = target: purified 20S proteasome with tau441 and GAPDH (Homo sapiens, UniProt P25787+P60900); assay: In vitro degradation of tau441; type: biochemical; settings: compounds 30 μM; SDS 0.02%
Procedure, shortened: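 Pre-incubate 15nM purified human 20S proteasome with test compound or vehicle for 20 min at RT in 20mM HEPES pH 7.4, 2mM EDTA, 1mM EGTA. Add recombinant tau441 plus GAPDH (0.1μM each, final) and incubate 1 h at 37 °C. Resolve on a 4-20% tris-glycine gel and immunoblot. Quantify tau by densitometry against untreated tau control.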

[2] = target: human constitutive 20S proteasome (CT-L, β5) (Homo sapiens, UniProt P25787+P60900); assay: Proteasome activity assay, 20S chymotrypsin-like; type: biochemical; settings: for enhancement of 20S proteolytic (CT-L) activity, in words: CT-L peptide substrate
[3] = system: HEK 293 cells stably expressing ODC-GFPSpark; assay: ODC-GFPSpark degradation in HEK 293T cells, immunoblot; type: cell-based, human; settings: 50 μM, 24 h, cycloheximide 20 μg/mL
[4] = system: Glioblastoma (U87-MG) cells; assay: Tau degradation in U87MG cells, immunoblot; type: cell-based, human; settings: 50 μM, 24 h, cycloheximide 20 μg/mL
[5] = target: purified human 20S proteasome with α-synuclein and GAPDH (Homo sapiens, UniProt P25787+P60900); assay: In vitro degradation of α-synuclein; type: biochemical
Procedure, shortened: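 Pre-incubate 15nM purified human 20S with test compound (3, 10, 30 μM) or vehicle for 20 min at RT in 20mM HEPES pH 7.4, 2mM EDTA, 1mM EGTA. Add recombinant α-synuclein and GAPDH (0.5μM each, final) and incubate 1 h at 37 °C. Immunoblot α-syn and GAPDH. Controls: reactions without 20S, and 20S pre-treated with bortezomib (3μM).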

26S proteasome = 26S proteasome (Homo sapiens, UniProt P25787+P60900); assay: Proteasome activity assay, 26S-mediated proteolysis of CT-L peptide probe; type: biochemical
Procedure, shortened: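 Pre-incubate 1nM human 26S proteasome with test compound for 10 min at RT in 50mM Tris-HCl pH 7.5 containing 5mM MgCl2 and 2.5mM ATP. Add Suc-LLVY-AMC (10μM) and read the fluorescence increase per minute for 1 h at 37 °C (380-460nm). Express activity as fold of vehicle control.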

[6] = target: human constitutive 20S proteasome (T-L, β2) (Homo sapiens, UniProt P25787+P60900); assay: Proteasome activity assay, 20S tryptic-like; type: biochemical; settings: read-out: EC50, tryptic-like (T-L) activity; Boc-LRR-AMC
[7] = target: human constitutive 20S proteasome (Casp-L, β1) (Homo sapiens, UniProt P25787+P60900); assay: Proteasome activity assay, 20S caspase-like; type: biochemical; settings: read-out: EC50, caspase-like (Casp-L) activity; Z-LLE-AMC

Row | SMILES | rate of 20S-mediated degradation of tau compared to 20S/vehicle control [1] | enhancement of 20S proteolytic (CT-L) activity, in words [2] | GFP-ODC levels compared to controls [3] | tau concentrations compared to the vehicle control [4] | also measured
1 | CCCCC/C=C\C/C=C\C/C=C\C/C=C\CCCC(=O)Nc1ccc(O)cc1 [AM-404] | – | – | – | – | EC50 (20S proteasome): ~32 µM
2 | CCCCCCCCCCCCOS(=O)(=O)[O-].[Na+] [SDS, sodium dodecyl sulfate] | prevents | – | – | – | –
3 | CN(C)CCCN1c2ccccc2Sc2ccc(Cl)cc21 [chlorpromazine, reference compound] | significantly enhance | enhanced 20S proteolytic activity | reduced GFP-ODC levels | significantly reducing tau concentrations | –
4 | CC(C)CCCN1c2ccccc2Sc2ccccc21 [compound 1] | – | – | – | modest clearance of tau | –
5 | O=S(=O)(O)CCCCN1c2ccccc2Sc2ccccc21 [compound 2] | significantly enhance | enhanced 20S proteolytic activity | reduced GFP-ODC levels | significantly reducing tau concentrations | rate of 20S-mediated degradation of α-syn compared to 20S/vehicle control ([5]; 3, 10 and 30 μM, concentration-dependent): significantly enhanced; α-Syn levels in the absence of 20S or with 20S pretreated with bortezomib ([5]; BTZ 3 μM): unaffected; 20S-mediated degradation of the structured protein GAPDH ([5]; any of the concentrations tested (3, 10, 30 μM)): does not enhance; fold enhancement of 20S activity ([2]; at 10 μM): ~4 fold; concentration above which 20S activity drops ([2]; concentration response up to 70 μM, CT-L substrate): > 35 µM; effect on 26S-mediated proteolysis of the CT-L peptide probe (26S proteasome): did not affect; EC50 [6]: 10 µM; EC50 [7]: 4.8 µM
6 | O=S(=O)(O)CCCN1c2ccccc2Sc2ccc(Cl)cc21 [compound 3] | – | no significant enhancement | – | – | –
